Legend:
[1] = Inhibition of growth of colon adenocarcinoma SW 480 cells; format: functional, cell-based; conditions: Homo sapiens, SW480
[2] = Inhibition of growth of H35N cells; format: functional, cell-based
Lacticaseibacillus casei = experiment: Inhibition of growth of Lactobacillus casei; format: functional, organism-based
Enterococcus faecium = experiment: Inhibition of growth of Staphylococcus faecium; format: functional, organism-based
H35R0.3 [3] = experiment: Inhibition of growth of H35R cells; format: functional, cell-based, Homo sapiens; conditions: Rattus norvegicus
Lymphoma cell line = experiment: Inhibition of growth of tumor cells, manca human lymphoma cells; format: functional, cell-based
H35R0.3 [4] = experiment: Inhibition of (6RS)-5-formyltetrahydrofolate (2 uM) transport in H35 hepatoma cell culture and % uptake was determined in presence of inhibitor methotrexate (50 uM); format: functional, cell-based
Method in brief: (§1)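 H35 hepatoma cells were grown to confluence, washed twice with Hanks BSS and incubated at 37 °C. [3H]-(6RS)-5-formyltetrahydrofolate (2 μM, 3.8×10^5 dpm/nmol) was added with or without inhibitor, and uptake was sampled at 10 min, within its linear range. Uptake is expressed as percent of the no-inhibitor control, as the mean of duplicate samples.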

H35R0.3 [5] = experiment: Inhibition of (6RS)-5-formyltetrahydrofolate (2 uM) transport in H35 hepatoma cell culture and % uptake was determined in presence of inhibitor DMPDDF (50 uM); format: functional, cell-based; method in brief: as §1
H35R0.3 [6] = experiment: Inhibition of (6RS)-5-formyltetrahydrofolate (2 uM) transport in H35 hepatoma cell cultured and % uptake was determined in presence of inhibitor (6RS)-5-formyltetrahydrofolate (50 uM); format: functional, cell-based; method in brief: as §1
H35R0.3 [7] = experiment: Inhibition of methotrexate (5 uM) transport in H35 hepatoma cell culture and % uptake was reported in presence of inhibitor aminopterin (50 uM); format: functional, cell-based
Method in brief: (§2)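 Confluent H35 hepatoma monolayers were washed twice with Hanks BSS and held at 37 °C. [3H]methotrexate (5 μM, 5.5×10^5 dpm/nmol) was added with or without inhibitor, and uptake was taken at 4 min, within its linear range. Results are percent of the uninhibited control uptake, averaged from duplicate samples.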

Thymidylate synthase [8] = target: T1, Thymidylate synthase (Lactobacillus casei, UniProt P00469); experiment: Inhibition of thymidylate synthase in Lactobacillus casei; set-up: species or system Lacticaseibacillus casei
T1 sequence (P00469 whole entry): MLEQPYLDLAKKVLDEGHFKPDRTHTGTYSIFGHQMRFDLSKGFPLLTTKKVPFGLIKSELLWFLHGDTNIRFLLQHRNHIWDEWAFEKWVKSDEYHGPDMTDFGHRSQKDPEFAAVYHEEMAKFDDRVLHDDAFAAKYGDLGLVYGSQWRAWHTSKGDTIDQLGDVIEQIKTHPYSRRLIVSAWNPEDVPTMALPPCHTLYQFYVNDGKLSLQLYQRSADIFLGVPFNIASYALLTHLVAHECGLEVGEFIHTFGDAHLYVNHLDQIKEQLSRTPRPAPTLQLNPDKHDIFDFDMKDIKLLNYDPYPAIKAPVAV

H35R0.3 [9] = experiment: Inhibition of (6RS)-5-formyltetrahydrofolate (2 uM) transport in H35 hepatoma cell culture; format: functional, cell-based; method in brief: as §1
H35R0.3 [10] = experiment: Inhibition of methotrexate (5 uM) transport in H35 hepatoma cell culture and % uptake was reported in presence of inhibitor DMPDDF (50 uM); format: functional, cell-based; method in brief: as §2
[11] = target: Bifunctional purine biosynthesis protein ATIC (Homo sapiens, UniProt P31939); experiment: Inhibition of AICAR formyltransferase from extract of Manca human lymphoma cells; format: cell-based
Bifunctional purine biosynthesis protein ATIC, sequence (P31939 whole entry): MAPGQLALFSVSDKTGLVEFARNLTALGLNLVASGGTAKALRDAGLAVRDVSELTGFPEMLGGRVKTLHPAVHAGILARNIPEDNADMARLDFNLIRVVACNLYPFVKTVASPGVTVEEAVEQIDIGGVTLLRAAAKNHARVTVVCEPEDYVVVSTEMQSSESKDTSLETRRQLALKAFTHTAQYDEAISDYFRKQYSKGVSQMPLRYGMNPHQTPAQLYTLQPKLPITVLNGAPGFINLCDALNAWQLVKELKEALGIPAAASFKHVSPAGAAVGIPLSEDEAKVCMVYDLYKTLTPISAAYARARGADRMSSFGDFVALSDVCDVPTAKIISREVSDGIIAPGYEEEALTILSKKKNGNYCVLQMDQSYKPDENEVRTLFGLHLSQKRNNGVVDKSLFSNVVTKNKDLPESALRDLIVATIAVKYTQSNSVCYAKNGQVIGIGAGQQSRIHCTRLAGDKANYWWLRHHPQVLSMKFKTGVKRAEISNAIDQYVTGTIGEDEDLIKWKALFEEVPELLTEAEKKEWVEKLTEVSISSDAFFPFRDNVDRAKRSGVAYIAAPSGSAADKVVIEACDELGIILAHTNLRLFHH

H35R0.3 [12] = experiment: Inhibition of (6RS)-5-formyltetrahydrofolate (2 uM) transport in H35 hepatoma cell culture and % uptake was determined in presence of inhibitor aminopterin (50 uM); format: functional, cell-based; method in brief: as §1
H35R0.3 [13] = experiment: Inhibition of methotrexate (5 uM) transport in H35 hepatoma cell culture and % uptake was reported in presence of inhibitor (6RS)-5-formyltetrahydrofolate (50 uM); format: functional, cell-based; method in brief: as §2
[14] = Inhibition of growth of H35FF cells; format: functional, cell-based
Method in brief: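 The H35FF line was derived from H35 cells by growth in 25 μM (6RS)-5-formyltetrahydrofolate, held constant, with FdUR raised from 0.3 nM in 3-fold steps to 100 nM. This selection amplifies thymidylate synthase to about 70 times the H35N level.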

Thymidylate synthase [15] = target: T2, Thymidylate synthase (Homo sapiens, UniProt P04818); experiment: Inhibition of pure human thymidylate synthase from extract of Manca human lymphoma cells; format: cell-based
T2 sequence (P04818 whole entry): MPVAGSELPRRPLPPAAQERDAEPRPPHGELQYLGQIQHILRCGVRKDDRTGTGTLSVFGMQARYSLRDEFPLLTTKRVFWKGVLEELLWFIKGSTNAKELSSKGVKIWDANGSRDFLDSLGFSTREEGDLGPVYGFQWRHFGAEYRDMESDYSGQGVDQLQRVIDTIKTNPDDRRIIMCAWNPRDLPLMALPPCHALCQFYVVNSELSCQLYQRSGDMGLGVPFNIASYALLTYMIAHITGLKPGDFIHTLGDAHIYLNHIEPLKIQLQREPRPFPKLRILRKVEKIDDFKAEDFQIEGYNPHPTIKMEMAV

H35R0.3 [16] = experiment: Inhibition of (6RS)-5-formyltetrahydrofolate (2 uM) transport in H35 hepatoma cell culture and % uptake was determined in presence of inhibitor PDDF (50 uM); format: functional, cell-based; method in brief: as §1
H35R0.3 [17] = experiment: Inhibition of (6RS)-5-formyltetrahydrofolate (2 uM) transport in H35 hepatoma cell culture and % uptake was determined in presence of inhibitor folic acid (50 uM); format: functional, cell-based; method in brief: as §1
H35R0.3 [18] = experiment: Inhibition of methotrexate (5 uM) transport in H35 hepatoma cell culture and % uptake was reported in presence of inhibitor PDDF (50 uM); format: functional, cell-based; method in brief: as §2
H35R0.3 [19] = experiment: Inhibition of methotrexate (5 uM) transport in H35 hepatoma cell culture and % uptake was reported in presence of inhibitor methotrexate (50 uM); format: functional, cell-based; method in brief: as §2
H35R0.3 [20] = experiment: Inhibition of methotrexate (5 uM) transport in H35 hepatoma cell culture and % uptake was reported in presence of inhibitor folic acid (50 uM); format: functional, cell-based; method in brief: as §2
H35R0.3 [21] = experiment: Inhibition of methotrexate (5 uM) transport in H35 hepatoma cell culture; format: functional, cell-based; method in brief: as §2
Thymidylate synthase [22] = target: T2, Thymidylate synthase; experiment: Inhibition of purified human thymidylate synthase from a SV40-transformed human fibroblast cell line cloned in Escherichia coli
Dihydrofolate reductase [23] = target: Dihydrofolate reductase (Lactobacillus casei, UniProt P00381); experiment: Inhibition of dihydrofolate reductase in Lactobacillus casei; set-up: species or system Lacticaseibacillus casei
Dihydrofolate reductase (Lactobacillus casei, UniProt P00381), sequence (P00381 whole entry): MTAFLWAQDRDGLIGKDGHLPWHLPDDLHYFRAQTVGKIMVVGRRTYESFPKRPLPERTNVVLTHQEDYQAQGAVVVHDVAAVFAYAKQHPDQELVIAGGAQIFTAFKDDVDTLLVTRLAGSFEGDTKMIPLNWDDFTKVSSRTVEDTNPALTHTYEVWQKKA

[24] = target: T3, Trifunctional purine biosynthetic protein adenosine-3 (Homo sapiens, UniProt P22102); experiment: Inhibition of GAR formyltransferase from extract of Manca human lymphoma cells; format: cell-based
T3 sequence (P22102 whole entry): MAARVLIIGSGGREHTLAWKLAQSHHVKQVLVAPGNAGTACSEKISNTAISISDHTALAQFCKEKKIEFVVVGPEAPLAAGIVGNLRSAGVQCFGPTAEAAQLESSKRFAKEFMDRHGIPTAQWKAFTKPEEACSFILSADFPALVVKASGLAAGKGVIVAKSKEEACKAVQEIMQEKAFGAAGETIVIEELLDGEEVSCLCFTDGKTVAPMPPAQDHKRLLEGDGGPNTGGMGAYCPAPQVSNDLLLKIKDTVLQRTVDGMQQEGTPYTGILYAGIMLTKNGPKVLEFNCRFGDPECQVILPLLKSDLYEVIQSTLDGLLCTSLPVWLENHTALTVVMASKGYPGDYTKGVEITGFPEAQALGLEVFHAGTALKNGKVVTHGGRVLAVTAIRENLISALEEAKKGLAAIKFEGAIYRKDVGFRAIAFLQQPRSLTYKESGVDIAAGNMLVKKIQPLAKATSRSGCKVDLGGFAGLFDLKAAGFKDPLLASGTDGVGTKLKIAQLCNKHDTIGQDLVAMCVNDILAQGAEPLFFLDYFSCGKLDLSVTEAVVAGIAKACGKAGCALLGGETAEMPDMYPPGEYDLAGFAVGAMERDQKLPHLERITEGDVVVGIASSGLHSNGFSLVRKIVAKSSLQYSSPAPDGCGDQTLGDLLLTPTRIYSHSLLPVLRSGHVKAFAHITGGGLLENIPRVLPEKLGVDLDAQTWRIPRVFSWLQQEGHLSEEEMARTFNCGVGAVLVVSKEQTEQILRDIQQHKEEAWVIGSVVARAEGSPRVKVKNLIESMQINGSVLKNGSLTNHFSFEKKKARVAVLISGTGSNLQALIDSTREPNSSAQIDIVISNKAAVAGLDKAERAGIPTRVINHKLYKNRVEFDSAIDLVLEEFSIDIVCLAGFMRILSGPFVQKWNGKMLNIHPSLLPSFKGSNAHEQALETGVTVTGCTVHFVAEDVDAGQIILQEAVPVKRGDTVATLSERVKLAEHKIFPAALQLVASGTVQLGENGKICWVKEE

Dihydrofolate reductase [25] = target: T4, Dihydrofolate reductase (Homo sapiens, UniProt P00374); experiment: Inhibition of pure human dihydrofolate reductase (DHFR) from lymphoblastoid cells
T4 sequence (P00374 whole entry): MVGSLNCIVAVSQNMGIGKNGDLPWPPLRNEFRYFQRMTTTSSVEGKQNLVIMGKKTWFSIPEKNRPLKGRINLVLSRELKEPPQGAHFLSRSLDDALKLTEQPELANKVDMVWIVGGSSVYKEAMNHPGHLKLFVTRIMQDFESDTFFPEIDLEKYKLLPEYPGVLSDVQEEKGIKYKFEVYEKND

Q: For `C#CCN(Cc1ccc2nc(C(F)(F)F)nc(O)c2c1)c1ccc(C(=O)NC(CCC(=O)O)C(=O)O)cc1` (centres undefined), which IC50 [1] is on record?
A: The IC50 was greater than 100000 nM.

Q: With `C#CCN(Cc1ccc2[nH]c(N)nc(=O)c2c1)c1ccc(C(=O)NC(CCC(=O)O)C(=O)O)cc1` (centres undefined) as the compound, how does the IC50 [2] read?
A: The IC50 was 3600 nM.

Q: What about the IC50 (Lacticaseibacillus casei) of the same compound?
A: The IC50 was 0.4 nM.

Q: And the IC50 (Enterococcus faecium)?
A: The IC50 was 0.13 nM.

Q: What about the IC50 (H35R0.3 [3]) of the same compound?
A: Its IC50 is 2000 nM.

Q: What about the IC50 (Lymphoma cell line) of the same compound?
A: The IC50 was 560 nM.

Q: Which results are given for `C#CCN(Cc1ccc2nc(C)nc(O)c2c1)c1ccc(C(=O)NC(CCC(=O)O)C(=O)O)cc1` (centres undefined)?
A: Uptake (H35R0.3 [4]): 22%; IC50 [2]: 55 nM; Uptake (H35R0.3 [5]): 8.5%; Uptake (H35R0.3 [6]): 22%; Uptake (H35R0.3 [7]): 25%; IC50 (Thymidylate synthase [8]): 100 nM; Uptake (H35R0.3 [9]): 100%; Uptake (H35R0.3 [10]): 25%; IC50 [11]: > 60000 nM; Uptake (H35R0.3 [12]): 11%; Uptake (H35R0.3 [13]): 25%; IC50 (Lacticaseibacillus casei): 22 nM; IC50 [14]: 7280 nM; IC50 (Thymidylate synthase [15]): 60 nM; Uptake (H35R0.3 [16]): 90%; Uptake (H35R0.3 [17]): 83%; IC50 (Enterococcus faecium): 6 nM; Uptake (H35R0.3 [18]): 100%; IC50 (H35R0.3 [3]): 2240 nM; Uptake (H35R0.3 [19]): 25%; Uptake (H35R0.3 [20]): 85%; IC50 [1]: 50 nM; Uptake (H35R0.3 [21]): 100%; IC50 (Thymidylate synthase [22]): 9.8 nM; IC50 (Dihydrofolate reductase [23]): 35000 nM; IC50 [24]: > 17000 nM; IC50 (Lymphoma cell line): 13 nM; IC50 (Dihydrofolate reductase [25]): > 30000 nM

Q: Which results are given for `CN(Cc1cnc2nc(N)nc(N)c2n1)c1ccc(C(=O)N[C@@H](CCC(=O)O)C(=O)O)cc1` [METHOTREXATE]?
A: IC50 [2]: 10 nM; IC50 [14]: 10 nM; IC50 (H35R0.3 [3]): 906 nM

Q: With `C#CCN(Cc1ccc2nc(C)n(C)c(=O)c2c1)c1ccc(C(=O)NC(CCC(=O)O)C(=O)O)cc1` (centres undefined) as the compound, how does the IC50 [1] read?
A: Its IC50 is greater than 100000 nM.

Q: And the IC50 (Thymidylate synthase [22])?
A: Its IC50 is 11300 nM.

Reference: ChEMBL document CHEMBL1124492, “Folate analogues. 32. Synthesis and biological evaluation of 2-desamino-2-methyl-N10-propargyl-5,8-dideazafolic acid and related compounds” (J Med Chem, 1989)
